Data: ChEMBL document CHEMBL1177802, “Novel semicarbazones based 2,5-disubstituted-1,3,4-oxadiazoles: one more step towards establishing four binding site pharmacophoric model hypothesis for anticonvulsant activity” (Bioorg Med Chem Lett, 2010)
The source made the active and inactive calls.

Columns and labels:
[1] = tested on: Mus musculus; test: Neurotoxicity in Swiss albino mouse at 300 mg/kg, ip after 0.5 hrs; assay type: toxicity, organism-based; design: dose 300 mg/kg, route intraperitoneal; settings: in vivo
In short: (§1)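 Acute neurotoxicity by rotorod test in mice given 30, 100 and 300 mg/kg ip, assessed 0.5 and 4.0 h after dosing. Reported as the minimal dose producing the effect in half or more of the animals. Absence of activity is judged at the 300 mg/kg maximum.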

[2] = tested on: Rattus norvegicus; test: Anticonvulsant activity against subcutaneous strychnine-induced seizures in Wistar rat at 300 mg/kg, ip after 4 hrs; assay type: functional, organism-based; design: dose 300 mg/kg
In short: (§2)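 Rats; subcutaneous strychnine-induced seizure model with compounds given intraperitoneally at 30, 100 and 300 mg/kg. Activity is checked at 0.5 h and 4.0 h and recorded as the minimal dose active in at least half of the animals. Absence of activity is judged at the 300 mg/kg maximum.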

[3] = tested on: Rattus norvegicus; test: Anticonvulsant activity against subcutaneous strychnine-induced seizures in Wistar rat at 300 mg/kg, ip after 0.5 hrs; assay type: functional, organism-based; design: dose 300 mg/kg; in short: as §2
[4] = tested on: Mus musculus; test: Anticonvulsant activity against subcutaneous pentylenetetrazole-induced seizures in ip dosed Swiss albino mouse assessed as minimum effective dose after 4 hrs; assay type: functional; settings: read-out: MED
In short: (§3)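 Mice; subcutaneous pentylenetetrazole seizure screen after ip dosing at 30, 100 and 300 mg/kg, read 0.5 and 4.0 h post-dose. Scored as the lowest dose protecting at least half of the animals. Absence of activity is judged at the 300 mg/kg maximum.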

[5] = tested on: Mus musculus; test: Anticonvulsant activity against subcutaneous pentylenetetrazole-induced seizures in Swiss albino mouse at 300 mg/kg, ip after 0.5 hrs; assay type: functional, organism-based; design: dose 300 mg/kg; in short: as §3
[6] = tested on: Mus musculus; test: Anticonvulsant activity against maximal electroshock-induced seizures in Swiss albino mouse at 300 mg/kg, ip after 4 hrs; assay type: functional, organism-based; design: dose 300 mg/kg
In short: (§4)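 Mice; compounds given ip at 30, 100 and 300 mg/kg and tested in the maximal electroshock seizure model at 0.5 and 4.0 h after dosing. Read-out is the minimal dose giving protection in half or more of the animals. Absence of activity is judged at the 300 mg/kg maximum.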

[7] = tested on: Mus musculus; test: Anticonvulsant activity against maximal electroshock-induced seizures in Swiss albino mouse at 300 mg/kg, ip after 0.5 hrs; assay type: functional, organism-based; design: dose 300 mg/kg; in short: as §4
[8] = tested on: Mus musculus; test: Neurotoxicity in Swiss albino mouse at 300 mg/kg, ip after 4 hrs; assay type: toxicity, organism-based; design: dose 300 mg/kg, route intraperitoneal; settings: in vivo; in short: as §1
[9] = tested on: Mus musculus; test: Neurotoxicity in ip dosed Swiss albino mouse assessed as minimum dose required to cause toxicity after 4 hrs; assay type: organism-based; settings: in vivo; in short: as §1
[10] = tested on: Mus musculus; test: Anticonvulsant activity against subcutaneous pentylenetetrazole-induced seizures in Swiss albino mouse at 300 mg/kg, ip after 4 hrs; assay type: functional, organism-based; design: dose 300 mg/kg; in short: as §3
[11] = tested on: Mus musculus; test: Anticonvulsant activity against maximal electroshock-induced seizures in ip dosed Swiss albino mouse assessed as minimum effective dose after 4 hrs; assay type: functional; settings: read-out: MED; in short: as §4
[12] = tested on: Mus musculus; test: Neurotoxicity in ip dosed Swiss albino mouse assessed as minimum dose required to cause toxicity after 0.5 hrs; assay type: organism-based; settings: in vivo; in short: as §1
[13] = tested on: Rattus norvegicus; test: Anticonvulsant activity against subcutaneous strychnine-induced seizures in ip dosed Wistar rat assessed as minimum effective dose after 4 hrs; assay type: functional; settings: read-out: MED; in short: as §2
[14] = tested on: Mus musculus; test: Anticonvulsant activity against maximal electroshock-induced seizures in ip dosed Swiss albino mouse assessed as minimum effective dose after 0.5 hrs; assay type: functional; settings: read-out: MED; in short: as §4
[15] = tested on: Mus musculus; test: Anticonvulsant activity against subcutaneous pentylenetetrazole-induced seizures in ip dosed Swiss albino mouse assessed as minimum effective dose after 0.5 hrs; assay type: functional; settings: read-out: MED; in short: as §3
[16] = tested on: Rattus norvegicus; test: Anticonvulsant activity against subcutaneous strychnine-induced seizures in ip dosed Wistar rat assessed as minimum effective dose after 0.5 hrs; assay type: functional; settings: read-out: MED
In short: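 Rats given 30, 100 or 300 mg/kg ip and challenged with subcutaneous strychnine. Protection was read at 0.5 and 4.0 h after dosing. The value is the minimal dose that gave activity in half or more of the animals; no activity at 300 mg/kg was the highest-dose cut-off.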

| Structure (SMILES) | Activity [1] | MED [2] | MED [3] | minimal effective dose [4] | MED [5] | MED [6] | MED [7] | Activity [8] | Activity [9] | MED [10] | minimal effective dose [11] | Activity [12] | minimal effective dose [13] | minimal effective dose [14] | minimal effective dose [15] | minimal effective dose [16] |
| --- | --- | --- | --- | --- | --- | --- | --- | --- | --- | --- | --- | --- | --- | --- | --- | --- |
| C/C(=N/NC(=O)Nc1nnc(COc2ccc3ccccc3c2)o1)c1ccc(Cl)cc1 | Non-toxic | inactive | inactive | 300 mg/kg | inactive | inactive | inactive | Non-toxic | – | – | – | – | – | – | – | – |
| COc1ccc(/C(=N\NC(=O)Nc2nnc(COc3ccc4ccccc4c3)o2)c2ccccc2)cc1 | Non-toxic | inactive | inactive | – | inactive | – | inactive | – | 300 mg/kg | inactive | 300 mg/kg | – | – | – | – | – |
| COc1cc(/C=N\NC(=O)Nc2nnc(COc3ccc4ccccc4c3)o2)ccc1O | – | – | inactive | – | inactive | inactive | inactive | Non-toxic | – | inactive | – | 300 mg/kg | 300 mg/kg | – | – | – |
| O=C1NC(=O)C(c2ccccc2)(c2ccccc2)N1 [PHENYTOIN] | – | – | inactive | – | inactive | – | – | – | 100 mg/kg | inactive | 30 mg/kg | 100 mg/kg | 100 mg/kg | 30 mg/kg | – | – |
| O=C(N/N=C\c1ccc([N+](=O)[O-])cc1)Nc1nnc(COc2ccc3ccccc3c2)o1 | Non-toxic | – | inactive | – | inactive | inactive | – | – | 300 mg/kg | inactive | – | – | 300 mg/kg | 300 mg/kg | – | – |
| Cc1ccc(/C=N\NC(=O)Nc2nnc(COc3ccc4ccccc4c3)o2)cc1 | Non-toxic | inactive | inactive | – | inactive | – | inactive | Non-toxic | – | inactive | 300 mg/kg | – | – | – | – | – |
| CN(C)c1ccc(/C=N\NC(=O)Nc2nnc(COc3ccc4ccccc4c3)o2)cc1 | Non-toxic | inactive | inactive | – | inactive | – | – | – | 300 mg/kg | inactive | 300 mg/kg | – | – | 100 mg/kg | – | – |
| C/C(=N/NC(=O)Nc1nnc(COc2ccc3ccccc3c2)o1)c1ccc(C)cc1 | – | inactive | inactive | – | – | inactive | inactive | Non-toxic | – | inactive | – | 300 mg/kg | – | – | 300 mg/kg | – |
| CCC1(C)CC(=O)NC1=O (centres undefined) [ETHOSUXIMIDE] | Non-toxic | inactive | – | 300 mg/kg | – | inactive | inactive | Non-toxic | – | – | – | – | – | – | 100 mg/kg | 300 mg/kg |
| O=C(N/N=C\c1ccccc1)Nc1nnc(COc2ccc3ccccc3c2)o1 | Non-toxic | inactive | inactive | – | inactive | – | inactive | – | 300 mg/kg | inactive | 300 mg/kg | – | – | – | – | – |
| O=C(N/N=C\c1ccc(Cl)cc1)Nc1nnc(COc2ccc3ccccc3c2)o1 | – | inactive | inactive | – | inactive | inactive | inactive | Non-toxic | – | inactive | – | 300 mg/kg | – | – | – | – |
| CCCC(CCC)C(=O)[O-].[Na+] [VALPROATE SODIUM] | Non-toxic | inactive | – | – | – | inactive | – | Non-toxic | – | inactive | – | – | – | 300 mg/kg | 300 mg/kg | 300 mg/kg |
| O=C(N/N=C\c1cccc(O)c1)Nc1nnc(COc2ccc3ccccc3c2)o1 | Non-toxic | inactive | inactive | 300 mg/kg | inactive | – | inactive | – | 300 mg/kg | – | 300 mg/kg | – | – | – | – | – |
| C/C(=N/NC(=O)Nc1nnc(COc2ccc3ccccc3c2)o1)c1ccc(O)cc1 | Non-toxic | inactive | inactive | – | inactive | – | – | – | 300 mg/kg | inactive | 300 mg/kg | – | – | 100 mg/kg | – | – |
| COc1ccc(/C=N\NC(=O)Nc2nnc(COc3ccc4ccccc4c3)o2)cc1 | Non-toxic | inactive | inactive | 300 mg/kg | inactive | inactive | inactive | Non-toxic | – | – | – | – | – | – | – | – |
| C/C(=N/NC(=O)Nc1nnc(COc2ccc3ccccc3c2)o1)c1ccc(N)cc1 | Non-toxic | – | inactive | 300 mg/kg | inactive | – | inactive | Non-toxic | – | – | 300 mg/kg | – | 300 mg/kg | – | – | – |
| O=C(NN=C(c1ccccc1)c1ccccc1)Nc1nnc(COc2ccc3ccccc3c2)o1 | – | inactive | inactive | – | inactive | – | inactive | Non-toxic | – | inactive | 300 mg/kg | 300 mg/kg | – | – | – | – |
| NC(=O)N1c2ccccc2C=Cc2ccccc21 [CARBAMAZEPINE] | – | inactive | inactive | 300 mg/kg | – | – | – | – | 300 mg/kg | – | 100 mg/kg | 100 mg/kg | – | 30 mg/kg | 100 mg/kg | – |
